# Measured values published in ChEMBL document CHEMBL4130637, “25 S-Adamantyl-23-yne-26,27-dinor-1α,25-dihydroxyvitamin D3: Synthesis, Tissue Selective Biological Activities, and X-ray Crystal Structural Analysis of Its Vitamin D Receptor Complex” (J Med Chem, 2018).
# Active and inactive are the calls of the source. The rule behind the calls is not given here.
# What was measured:
# [1] = target: T1, Vitamin D3 receptor (Homo sapiens) (UniProt P11473); test: Agonist activity at VDR in human SW480 cells assessed as increase in CYP24A1 gene expression at 100 nM after 24 hrs by RT-PCR method relative to 1,25(OH)2D3; format: cell-based
# T1 sequence (whole entry): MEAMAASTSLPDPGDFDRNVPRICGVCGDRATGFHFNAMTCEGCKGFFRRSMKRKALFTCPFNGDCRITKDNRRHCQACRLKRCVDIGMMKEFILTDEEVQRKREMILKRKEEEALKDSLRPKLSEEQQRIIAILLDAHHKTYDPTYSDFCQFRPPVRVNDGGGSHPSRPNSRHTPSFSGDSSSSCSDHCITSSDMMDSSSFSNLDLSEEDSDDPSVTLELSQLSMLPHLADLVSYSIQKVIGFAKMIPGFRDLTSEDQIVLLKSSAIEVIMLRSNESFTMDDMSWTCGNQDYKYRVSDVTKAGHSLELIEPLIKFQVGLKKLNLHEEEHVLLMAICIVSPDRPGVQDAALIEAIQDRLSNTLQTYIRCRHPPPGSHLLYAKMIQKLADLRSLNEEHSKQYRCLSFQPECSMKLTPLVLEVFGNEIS
# In short: (§1)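 Cells treated with ligand at 100 nM for 24 h. mRNA of the target gene measured by reverse transcription and quantitative real-time PCR. Expression given as percentage of that induced by an equal concentration of 1,25(OH)2D3. Significance tested versus vehicle control.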
# [2] = target: T1, Vitamin D3 receptor (Homo sapiens); test: Transactivation of VDR (unknown origin) expressed in HEK293 cells harboring TK-Spp X 3-LUC reporter plasmid after 24 hrs by luciferase reporter gene assay relative to control; format: cell-based
# In short: (§2)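 HEK293 cells transfected with pCMX-VDR and TKSpp × 3-LUC reporter. Cells treated with vehicle or ligand at 10-14 M to 10^-8 M for 24 h, then harvested. Luciferase activity assayed alongside β-galactosidase activity.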
# [3] = Stability in human MG63 cells assessed as parent compound remaining at 1 uM after 24 hrs by HPLC analysis; format: ADME, cell-based, MG-63; settings: read-out: Stability
# In short: (§3)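 MG63 cells cultured with compound (1 µM) in medium containing 10% FBS. Uptake sampled at 5 and 10 min, stability after 24 h of culture. Compound levels in cells and medium determined by HPLC.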
# [4] = Drug uptake in human MG63 cells at 1 uM after 5 mins by HPLC analysis; format: ADME, cell-based; settings: mg-63, 5 min; in short: as §3
# [5] = target: T2, Vitamin D3 receptor (Homo sapiens, UniProt P11473); test: Displacement of [26,27-Methyl-3H]-1,25(OH)2D3 from recombinant human GST-tagged VDR LBD (140 to 427 residues) expressed in Escherichia coli BL21 preincubated for 30 mins followed by radioligand addition measured after 20 hrs
# T2 sequence (P11473 whole entry): T1 sequence (whole entry)
# In short: (§4)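 GST-VDR fusion protein incubated with [3H]1,25(OH)2D3 plus unlabeled competitor over a range of concentrations. Values are means ± standard deviations of triplicate assays.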
# [6] = Drug uptake in human MG63 cells at 1 uM after 10 mins by HPLC analysis; format: ADME, cell-based; settings: mg-63, 10 min; in short: as §3
# [7] = target: T1, Vitamin D3 receptor (Homo sapiens); test: Agonist activity at VDR in human SW480 cells assessed as increase in E-cadherin gene expression at 100 nM after 24 hrs by RT-PCR method relative to 1,25(OH)2D3; format: cell-based; in short: as §1
# [8] = target: T1, Vitamin D3 receptor (Homo sapiens); test: Agonist activity at VDR in human MG63 cells assessed as increase in OCN gene expression at 100 nM after 24 hrs by RT-PCR method relative to 1,25(OH)2D3; format: cell-based; in short: as §1
# [9] = target: T1, Vitamin D3 receptor (Homo sapiens); test: Agonist activity at VDR in human HaCaT cells assessed as increase in CYP24A1 gene expression at 100 nM after 24 hrs by RT-PCR method relative to 1,25(OH)2D3; format: cell-based; in short: as §1
# [10] = target: T1, Vitamin D3 receptor (Homo sapiens); test: Agonist activity at VDR in human HaCaT cells assessed as increase in CAMP gene expression at 100 nM after 24 hrs by RT-PCR method relative to 1,25(OH)2D3; format: cell-based; in short: as §1
# [11] = target: T1, Vitamin D3 receptor (Homo sapiens); test: Agonist activity at VDR in human SW480 cells assessed as increase in TRPV6 gene expression at 100 nM after 24 hrs by RT-PCR method relative to 1,25(OH)2D3; format: cell-based; in short: as §1
# [12] = target: T1, Vitamin D3 receptor (Homo sapiens); test: Agonist activity at VDR in HEK293 cells assessed as increase in CYP24A1 gene expression at 100 nM after 24 hrs by RT-PCR method relative to 1,25(OH)2D3; format: cell-based; in short: as §1
# [13] = target: T1, Vitamin D3 receptor (Homo sapiens); test: Displacement of [26,27-Methyl-3H]-1,25(OH)2D3 from recombinant human GST-tagged VDR LBD (140 to 427 residues) expressed in Escherichia coli BL21 preincubated for 30 mins followed by radioligand addition measured after 20 hrs relative to 1,25(OH)2D3; in short: as §4
# [14] = target: T2, Vitamin D3 receptor; test: Transactivation of VP16-tagged VDR (unknown origin) expressed in HEK293 cells harboring pCMX-GAL4-RXRalpha and MH100(UAS) X 4tk-LUC reporter plasmid assessed as increase in interaction with RXRalpha by […] reporter gene based mammalian two-hybrid assay; format: cell-based
# [15] = target: T1, Vitamin D3 receptor (Homo sapiens); test: Agonist activity at VDR in human U937 cells assessed as increase in CAMP gene expression at 100 nM after 24 hrs by RT-PCR method relative to 1,25(OH)2D3; format: cell-based; in short: as §1
# [16] = target: T1, Vitamin D3 receptor (Homo sapiens); test: Agonist activity at VDR in human U937 cells assessed as increase in CYP24A1 gene expression at 100 nM after 24 hrs by RT-PCR method relative to 1,25(OH)2D3; format: cell-based; in short: as §1
# [17] = target: T2, Vitamin D3 receptor; test: Transactivation of VP16-tagged VDR (unknown origin) expressed in HEK293 cells harboring pCMX-GAL4-SRC-1 and MH100(UAS) X 4tk-LUC reporter plasmid assessed as increase in SRC-1 recruitment by […] reporter gene based mammalian two-hybrid assay; format: cell-based
# [18] = target: T2, Vitamin D3 receptor; test: Transactivation of VDR (unknown origin) expressed in HEK293 cells harboring TK-Spp X 3-LUC reporter plasmid after 24 hrs by luciferase reporter gene assay; format: cell-based; in short: as §2
# [19] = target: T2, Vitamin D3 receptor; test: Transrepression of VP16-tagged VDR (unknown origin) expressed in HEK293 cells harboring pCMX-GAL4-NCoR and MH100(UAS) X 4tk-LUC reporter plasmid assessed as increase in NCoR recruitment by […] reporter gene based mammalian two-hybrid assay; format: cell-based
# [20] = target: T1, Vitamin D3 receptor (Homo sapiens); test: Transactivation of VDR (unknown origin) expressed in HEK293 cells harboring TK-Spp X 3-LUC reporter plasmid after 24 hrs by luciferase reporter gene assay relative to 1,25(OH)2D3; format: cell-based; in short: as §2
# [21] = target: T1, Vitamin D3 receptor (Homo sapiens); test: Agonist activity at VDR in human MG63 cells assessed as increase in CYP24A1 gene expression at 100 nM after 24 hrs by RT-PCR method relative to 1,25(OH)2D3; format: cell-based; in short: as §1
# [22] = Drug degradation in human MG63 cells at 1 uM after 24 hrs by HPLC analysis; format: ADME, cell-based, MG-63; settings: read-out: Drug degradation; in short: as §3
Activity [1],Activity [2] [%],"remaining at 24 h, 1 µM [3] [%]",Drug uptake [4] [%],IC50 [5] [nM],Drug uptake [6] [%],Activity [8],Activity [9],Activity [12],inhibition [13] [%],EC50 [14] [nM],Activity [15],Activity [16],EC50 [17] [nM],EC50 [18] [nM],IC50 [19] [nM],Emax [20] [%],Activity [21],Structure (SMILES),other results
8%,90,49,3.1,0.24,6,64%,7%,160%,50,> 0.14,96%,54%,> 1.2,0.03,0.09,87,44%,C=C1/C(=C\C=C2/CCC[C@]3(C)[C@@H]([C@H](C)CC#C[C@@H](O)C45CC6CC(CC(C6)C4)C5)CC[C@@H]23)C[C@@H](O)C[C@@H]1O,Activity [7]: 12%; Activity [10]: 24%; Activity [11]: 22%
–,–,70,3.4,–,2.3,–,–,–,–,–,–,–,–,–,–,–,–,C=C1/C(=C\C=C2/CCC[C@]3(C)[C@@H]([C@H](C)CCCC(C)(C)O)CC[C@@H]23)C[C@@H](O)C[C@@H]1O [CALCITRIOL],"metabolised at 24 h, 1 µM [22]: 30%"
Active,–,90,6.9,3.13,9.5,Active,Active,Active,4,> 1.2,Active,Active,> 3.2,> 5.69,1.75,–,Active,C=C1/C(=C\C=C2/CCC[C@]3(C)[C@@H]([C@H](C)CC#C[C@H](O)C45CC6CC(CC(C6)C4)C5)CC[C@@H]23)C[C@@H](O)C[C@@H]1O,–
50%,170,43,6.1,–,9.7,–,30%,100%,–,–,–,85%,–,–,–,81,58%,C=C1[C@H](O)CC(=C/C=C2\CCC[C@]3(C)[C@@H]([C@H](C)CC#C[C@@H](O)C45CC6CC(CC(C6)C4)C5)CC[C@@H]23)C[C@H]1O,–
